Assay outcomes from PubChem.
TRPC4 inh: inhibitors of mouse TRPC4 channel, primary screen, Fluo4 calcium, HEK293 TRPC4beta/mu-opioid cells; B-score at 10 µM; AID 2247, 2010; hit rate 0.39% among 300,000; Short transient receptor potential channel 4 (Mus musculus), Q9QUQ5; DAMGO-evoked Fluo4 calcium flux; active compounds read low;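 active = B-score over 3 SD under the library average, no early fluorescence shift, positive overall ratio signal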
Target sequence (Q9QUQ5 whole entry, looked up): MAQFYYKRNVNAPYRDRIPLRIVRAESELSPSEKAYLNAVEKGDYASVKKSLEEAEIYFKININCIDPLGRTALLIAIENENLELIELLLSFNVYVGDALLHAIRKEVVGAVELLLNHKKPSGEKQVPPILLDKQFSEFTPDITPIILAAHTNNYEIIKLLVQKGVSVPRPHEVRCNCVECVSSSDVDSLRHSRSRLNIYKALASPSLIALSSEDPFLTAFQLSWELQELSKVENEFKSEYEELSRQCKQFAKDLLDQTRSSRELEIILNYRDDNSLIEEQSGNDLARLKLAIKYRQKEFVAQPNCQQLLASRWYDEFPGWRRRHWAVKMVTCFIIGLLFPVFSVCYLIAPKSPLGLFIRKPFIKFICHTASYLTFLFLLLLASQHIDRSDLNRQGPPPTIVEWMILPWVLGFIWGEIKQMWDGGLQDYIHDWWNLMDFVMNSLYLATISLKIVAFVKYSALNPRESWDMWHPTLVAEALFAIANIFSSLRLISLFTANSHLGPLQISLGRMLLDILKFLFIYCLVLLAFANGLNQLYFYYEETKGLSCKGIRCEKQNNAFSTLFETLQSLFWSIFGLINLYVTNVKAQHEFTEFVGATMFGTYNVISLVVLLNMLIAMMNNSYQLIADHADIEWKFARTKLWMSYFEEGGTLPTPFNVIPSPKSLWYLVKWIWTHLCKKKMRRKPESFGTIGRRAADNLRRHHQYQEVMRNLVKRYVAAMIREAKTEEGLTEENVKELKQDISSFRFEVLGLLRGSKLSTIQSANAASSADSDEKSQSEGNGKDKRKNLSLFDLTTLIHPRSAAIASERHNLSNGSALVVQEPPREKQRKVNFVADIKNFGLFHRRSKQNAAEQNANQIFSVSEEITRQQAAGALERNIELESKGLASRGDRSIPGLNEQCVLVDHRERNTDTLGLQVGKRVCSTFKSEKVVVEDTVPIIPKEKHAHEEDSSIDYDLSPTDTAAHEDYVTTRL
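test system = HEK293 cells with stable TRPC4beta plus mu-opioid receptor expression | detection = Fluo4 Ca2+ flux fluorescence | read-out = integrated fluorescence ratio relative to baseline, converted to per-well B score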
TRPC6 inh: mouse TRPC6 channel inhibitors, primary screen, cell-based, HEK293, membrane potential dye; ACh-evoked depolarization; active compounds read low; B-score at 10 µM; hit rate 1.1% among 310,000;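 active = B-score under library mean minus 3 SD, initial fluorescence not abnormally high, positive integrated signal ratio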;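 also: B-score derived from integrated fluorescence ratio over the kinetic read; more negative B-score means stronger inhibition of depolarization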
TRPC4 agonist: activators of mouse TRPC4 channel, primary screen, Fluo4 calcium, HEK293 TRPC4beta/mu-opioid cells; B-score at 10 µM; Fluo4 calcium fluorescence; active compounds read high; hit rate 0.49% among 310,000; Short transient receptor potential channel 4 (Mus musculus), Q9QUQ5;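 active = B-score above 5 SD of library B-scores, and initial fluorescence ratio not above library mean plus 5 SD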;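 also: positive B-score marks a calcium rise read as TRPC4 activation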
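Test system: HEK293 cells stably co-expressing mouse TRPC4beta and mu-opioid receptor | Schedule: Fluo4 dye loading 45 min at room temperature, 110 s recording | Measured by: Kinetic Fluo4 calcium fluorescence, 5 s baseline at 1 Hz | Evaluation: B score of integrated ratio | Controls: Buffer (low) and maximal DAMGO (high)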
TRPC6 act: mouse TRPC6 channel activators, primary screen, cell-based, HEK293, membrane potential dye. Short transient receptor potential channel 6 (Mus musculus), Q61143. B-score at 10 µM. hit rate 0.13% among 310,000. AID 2550, 2010. HEK293-TRPC6 membrane potential dye fluorescence; active compounds read high;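 active = B-score of the integrated fluorescence ratio above library mean plus 3 SD, and starting fluorescence ratio within library mean plus 5 SD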;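 also: higher score means more depolarization so channel activation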
TRPC4 potent: positive allosteric modulators of TRPC4, primary screen, cell-based, mouse TRPC4beta, HEK293 mu-opioid, Fluo-4 calcium; Short transient receptor potential channel 4 (Mus musculus), Q9QUQ5; DAMGO EC20, Fluo-4 Ca2+ flux; active compounds read high; B-score at 10 µM; hit rate 0.42% among 310,000; AID 2227, 2009;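 active = B-score of calcium response area above 5 SD of library B-scores, with initial fluorescence ratio within 5 SD of library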;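 also: B-score of integrated fluorescence ratio over time as area under calcium response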
* marks the source's active call; other numbers are inactive results. Sampled rows, rich in hits. Any-hit rate of the full collection: about 2.3%.

What do the screens show for `Cc1ccc(C(CNS(=O)(=O)c2ccc([N+](=O)[O-])cc2)N2CCN(C)CC2)cc1` (stereo not drawn)?
TRPC4 inh: -6*; TRPC6 inh: inactive; TRPC4 agonist: inactive; TRPC6 act: inactive; TRPC4 potent: inactive

What do the screens show for `CC12CN3CC(C)(CN(C1)C3c1ccc(Cl)cc1Cl)C2O` (stereo not drawn)?
TRPC4 inh: -6*; TRPC6 inh: inactive; TRPC4 agonist: 48*; TRPC6 act: inactive; TRPC4 potent: inactive

What do the screens show for `Cn1nc(-c2ccc(C(=O)Nc3cccc(Cl)c3)cc2)c2ccccc2c1=O`?
TRPC4 inh: inactive; TRPC6 inh: inactive; TRPC4 agonist: inactive; TRPC6 act: inactive; TRPC4 potent: inactive

Results for CCCn1nnnc1NCc1ccccc1OCc1cccs1 ?
TRPC4 inh: inactive; TRPC6 inh: inactive; TRPC4 agonist: inactive; TRPC6 act: inactive; TRPC4 potent: inactive

How did Cc1ccc2[nH]c(C(=O)NN=C3CCCCC3)c(-c3ccccc3)c2c1 do in these assays?
TRPC4 inh: inactive; TRPC6 inh: inactive; TRPC4 agonist: inactive; TRPC6 act: inactive; TRPC4 potent: 10*

What do the screens show for `CCCN(CCC)CCCNC(=O)c1ccc(CS(=O)(=O)c2c(Cl)cccc2Cl)o1`?
TRPC4 inh: inactive; TRPC6 inh: inactive; TRPC4 agonist: 79*; TRPC6 act: inactive; TRPC4 potent: inactive

Results for Cc1ccc2nc(N(CCCN(C)C)C(=O)c3ccc(S(=O)(=O)N4CCc5ccccc5C4)cc3)sc2c1 ?
TRPC4 inh: inactive; TRPC6 inh: inactive; TRPC4 agonist: 129*; TRPC6 act: inactive; TRPC4 potent: inactive

What do the screens show for `O=C(c1c(F)cccc1F)N1CCN(CCOc2ccccc2)CC1`?
TRPC4 inh: inactive; TRPC6 inh: inactive; TRPC4 agonist: inactive; TRPC6 act: inactive; TRPC4 potent: inactive

How did COc1cccc(OCCNC(=O)c2cc(OC)c(OC)c(OC)c2)c1 do in these assays?
TRPC4 inh: inactive; TRPC6 inh: inactive; TRPC4 agonist: inactive; TRPC6 act: inactive; TRPC4 potent: inactive

How did Cc1ccc(CNC(=O)C2CCC(=O)N(C3CC3)C2)cc1 (stereo not drawn) do in these assays?
TRPC4 inh: inactive; TRPC6 inh: inactive; TRPC4 agonist: inactive; TRPC6 act: inactive; TRPC4 potent: inactive

Results for O=C(NCCCN1CCCCCC1)C1CCCN(S(=O)(=O)c2cccc3nsnc23)C1 (stereo not drawn) ?
TRPC4 inh: inactive; TRPC6 inh: inactive; TRPC4 agonist: inactive; TRPC6 act: inactive; TRPC4 potent: inactive

Results for Cc1ccc(-c2cc(C(=O)NCCCN3CCCC3)c3ccccc3n2)cc1C ?
TRPC4 inh: inactive; TRPC6 inh: inactive; TRPC4 agonist: inactive; TRPC6 act: inactive; TRPC4 potent: 15*

How did C=CCN(C)CC/C=C1\c2ccccc2CSc2ccccc21 do in these assays?
TRPC4 inh: -5*; TRPC6 inh: inactive; TRPC4 agonist: inactive; TRPC6 act: inactive; TRPC4 potent: inactive

What do the screens show for `Cc1ccc(NC(=O)CN(C)C(=O)CNC(=O)c2sc3ccccc3c2Cl)cc1`?
TRPC4 inh: inactive; TRPC6 inh: inactive; TRPC4 agonist: inactive; TRPC6 act: inactive; TRPC4 potent: 149*

What do the screens show for `Cc1ccc(S(=O)(=O)NNC(=O)c2ccncc2)cc1[N+](=O)[O-]`?
TRPC4 inh: inactive; TRPC6 inh: inactive; TRPC4 agonist: inactive; TRPC6 act: inactive; TRPC4 potent: inactive

What do the screens show for `O=c1c(Cl)c(N2CCN(c3ccc(F)cc3)CC2)cnn1C12CC3CC(CC(C3)C1)C2`?
TRPC4 inh: inactive; TRPC6 inh: inactive; TRPC4 agonist: inactive; TRPC6 act: inactive; TRPC4 potent: 10*

What do the screens show for `COC(=O)C1=C(C)N=c2s/c(=C3\C(=O)Nc4ccccc43)c(=O)n2C1c1ccccc1` (stereo not drawn)?
TRPC4 inh: inactive; TRPC6 inh: -5.9*; TRPC4 agonist: inactive; TRPC6 act: inactive; TRPC4 potent: inactive

What do the screens show for `CC(NC(=O)COc1ccc(Br)cc1)C1CCCO1` (stereo not drawn)?
TRPC4 inh: inactive; TRPC6 inh: inactive; TRPC4 agonist: inactive; TRPC6 act: inactive; TRPC4 potent: inactive

Results for CC(=O)N1CCN(c2ccccc2NC(=O)c2ccc3ccccc3c2)CC1 ?
TRPC4 inh: -5*; TRPC6 inh: inactive; TRPC4 agonist: inactive; TRPC6 act: inactive; TRPC4 potent: inactive

How did Cc1onc(-c2ccccc2)c1C(=O)NC(=S)NNC(=O)c1cc(-c2ccc(F)cc2)n[nH]1 do in these assays?
TRPC4 inh: inactive; TRPC6 inh: inactive; TRPC4 agonist: inactive; TRPC6 act: inactive; TRPC4 potent: inactive
